In brackets after ≈: the same amount, converted by molar mass. Activity calls are given as the source filed them. The calls are words filed in the database; no cut-off is given here.
Assays:
[1] = Antioxidant activity assessed as ABTS radical scavenging activity; format: functional
In short: (§1)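 Radical scavenging of pure compounds against DPPH and ABTS radicals, run by previously published methods and reported as IC50 in μM. Positive controls were BHT for DPPH and ascorbic acid for ABTS.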

Escherichia coli = assay: Antimicrobial activity against Escherichia coli EMBLC-1 by XTT assay; format: functional
In short: (§2)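 Microplate assay on bacterial strains supplied by the Institute of Oceanology, Chinese Academy of Sciences, with chloramphenicol as the positive control.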

Staphylococcus aureus = assay: Antimicrobial activity against Staphylococcus aureus EMBLC-2 by XTT assay; format: functional; in short: as §2
Edwardsiella tarda = assay: Antimicrobial activity against Edwardsiella tarda QDIO-2 by XTT assay; format: functional; in short: as §2
[2] = Antioxidant activity assessed as DPPH radical scavenging activity; format: functional; in short: as §1
[3] = Cytotoxicity against human A2780cis cells after 72 hrs by MTT assay; format: functional, cell-based
A2780 [4] = assay: Cytotoxicity against human A2780 cells after 72 hrs by MTT assay; format: functional, cell-based; conditions: A2780, 72 h
A2780cis = assay: Cytotoxicity against human A2780cis cells at 100 uM after 72 hrs by MTT assay; format: functional, cell-based
A2780 [5] = assay: Cytotoxicity against human A2780 cells at 100 uM after 72 hrs by MTT assay; format: functional, cell-based

Row | Compound | IC50 [1] [µM] | MIC (Escherichia coli) | MIC (Staphylococcus aureus) [µg/mL] | MIC (Edwardsiella tarda) | IC50 [2] [µM] | IC50 [3] [µM] | IC50 (A2780 [4]) [µM] | Activity (A2780cis) | Activity (A2780 [5])
1 | O=C1O[C@H]([C@@H](O)CO)C(O)=C1O [ASCORBIC ACID] | 16 |  |  |  |  |  |  |  | 
2 | O=C(N[C@H](CO)[C@H](O)c1ccc([N+](=O)[O-])cc1)C(Cl)Cl [CHLORAMPHENICOL] |  | 4 µg/mL (≈ 12.4 µM) | 2 (≈ 6.19 µM) | 2 µg/mL (≈ 6.19 µM) |  |  |  |  | 
3 | Cc1cc(O)c2c(c1O)[C@H](O)[C@H]1C[C@@H](O)CC[C@@H]1C2=O | 8.3 | 64 µg/mL (≈ 230 µM) | 4 (≈ 14.4 µM) | inactive | 12 | > 10 | > 10 |  | 
4 | Cc1cc(O)c2c(c1O)[C@H](O)[C@H]1C[C@@H](O)C[C@@H](O)[C@@H]1C2=O | 34 | 32 µg/mL (≈ 109 µM) | 4 (≈ 13.6 µM) | 64 µg/mL (≈ 217 µM) | 42 | > 10 | > 10 |  | 
5 | CO[C@@H]1c2c(O)cc(C)c(O)c2C(=O)[C@@H]2C[C@H](O)C[C@H](O)[C@@H]12 | 24 | inactive | 8 (≈ 25.9 µM) | inactive | 30 | > 10 | > 10 |  | 
6 | Cc1cc(C(C)(C)C)c(O)c(C(C)(C)C)c1 [BUTYLATED HYDROXYTOLUENE] |  |  |  |  | 61 |  |  |  | 
7 | Cc1cc(O)c2c(c1O)[C@H](O)[C@H]1C[C@@H](O)C[C@H](O)[C@@H]1C2=O | 31 | 32 µg/mL (≈ 109 µM) | 4 (≈ 13.6 µM) | 64 µg/mL (≈ 217 µM) | 52 | > 10 | > 10 |  | 
8 | O=C1c2c(O)cc(CO)c(O)c2[C@H](O)[C@H]2C[C@@H](O)CC[C@H]12 | 19 | 16 µg/mL (≈ 54.4 µM) | 2 (≈ 6.8 µM) | 32 µg/mL (≈ 109 µM) | 31 |  |  | Active | Active

From ChEMBL document CHEMBL4004784, “Antioxidant Hydroanthraquinones from the Marine Algal-Derived Endophytic Fungus Talaromyces islandicus EN-501” (J Nat Prod, 2017)
